This note sets out measurements from PMC4784694 (Molecular cancer therapeutics, 2015).

In data set [1] the test system is breast cancer cells. The conditions noted are these: Supplemental Figure 3B; others and own data.
Data set [2] relates to MDA-MB-231 tumors. Format: in vivo, NSG mice. The following applies: eribulin 0.1 mg/kg i.v.; POL5551 20 mg/kg s.c. b.i.d.; Figure 5A–C.
Data set [3] has as its system MDA-MB-231 tumors. As to the kind of experiment: Eribulin dose ranging in mice bearing MDA-MB-231 tumors. Format: in vivo. In a few lines:
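Female NSG mice, 6–8 weeks old, were inoculated with 5×10⁵ MDA-MB-231 cells in Matrigel into the #9 mammary fat pad to form orthotopic tumours. Eribulin was diluted in saline and given i.v. once a week, at 0.1 mg/kg for primary fat-pad therapy. Vehicle controls received saline. Weight change is reported as mean and range.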

As to `c1cc(CN2CCCNCCNCCCNCC2)ccc1CN1CCCNCCNCCCNCC1` [AMD3100], the “SDF-1 mediated migration of breast cancer cells” value in data set [1] is recorded as “can block SDF-1 mediated migration of breast cancer cells”.

On to `C=C1C[C@@H]2CC[C@@]34C[C@H]5O[C@H]6[C@@H](O3)[C@H]3O[C@H](CC[C@@H]3O[C@H]6[C@H]5O4)CC(=O)C[C@@H]3[C@@H](OC)[C@@H](C[C@H](O)CN)O[C@H]3C[C@H]3O[C@@H](CC[C@@H]1O2)C[C@@H](C)C3=C` [eribulin, Eribulin], for which, in data set [2], the “Primary MFP tumor growth” value was “decreased primary tumor growth rate”. In addition, the “Primary breast tumor reduction” value in data set [3] (eribulin 0.1 mg/kg single-agent, Supplemental Figure 5F) amounted to 50%. Moreover, the Mice survival result in data set [3] (eribulin dose ranging, Supplemental Figure 5D) is “prolonged mice survival in a dose-dependent manner”. The “Treatment associated weight loss” value in data set [3] (high dose of eribulin (>0.5 mg/kg), Supplemental Figure 5E) was “greater treatment associated weight loss”.
